Values joined by “and” are separate entries in the source; they are usually repeats but may differ in a detail not shown here. Identical values can stand only once.
Tested on: Fibroblast
Assay: Multiplex assay against human fibroblast
Assay type: toxicity, cell-based
How it was run: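 Four dyes were applied at seeding to live cells: Hoechst33342, BioTracker Green Microtubule Cytoskeleton Dye, MitoTracker Red and Annexin V Alexa Fluor 680. Imaging after compound addition used a CQ1 microscope at 37°C and 5% CO2. CellPathfinder machine-learning gating then sorted cells into Hoechst high-intensity objects or normal cells, normal cells into healthy, pyknosed or fragmented nuclei, and pyknosed cells into mitotic or apoptotic, with tubulin, mitochondrial-mass and membrane-permeability phenotypes given as per cents of healthy-nucleus cells.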

[1] = 12 h, 1 µM, compound concentration 1 uM
[2] = 12 h, 10 µM, compound concentration 10 uM
[3] = 24 h, 1 µM, compound concentration 1 uM
[4] = 24 h, 10 µM, compound concentration 10 uM
[5] = 48 h, 1 µM, compound concentration 1 uM
[6] = 48 h, 10 µM, compound concentration 10 uM

CC(C)c1ccc(/C=N/NC(=O)c2ccc(O)cc2)cc1
Population Apoptotic (%) [1]: 12.07% and 15.38%
Population Fragmented Nuclei (%) [1]: 10.89% and 4%
Population Healthy Nuclei (%) [1]: 60.4% and 76.5%
Population Hoechst High Intensity Objects (%) [1]: 0%
Population Membrane Permeable-Phenotype (%) [1]: 4.1% and 2.61%
Population Mitochondria Different-Phenotype (%) [1]: 6.56% and 9.15%
Population Mitotic Cells (%) [1]: 87.93% and 84.62%
Population Normal (%) [1]: 100%
Population Pyknosed Nuclei (%) [1]: 28.71% and 19.5%
Population Tubulin-Different-Phenotype (%) [1]: 12.3% and 17.65%
Total Cell Count [1]: 202 and 200
Population Fragmented Nuclei (%) [2]: 13.41% and 4.65%
Population Healthy Nuclei (%) [2]: 61.45% and 73.02%
Population Hoechst High Intensity Objects (%) [2]: 0%
Population Membrane Permeable-Phenotype (%) [2]: 8.18% and 2.55%
Population Mitochondria Different-Phenotype (%) [2]: 6.36% and 9.55%
Population Mitotic Cells (%) [2]: 95.56% and 77.08%
Population Normal (%) [2]: 100%
Population Pyknosed Nuclei (%) [2]: 25.14% and 22.33%
Population Tubulin-Different-Phenotype (%) [2]: 20% and 17.2%
Total Cell Count [2]: 179 and 215
Population Apoptotic (%) [3]: 15% and 14.81%
Population Fragmented Nuclei (%) [3]: 10.53% and 4.39%
Population Healthy Nuclei (%) [3]: 71.93% and 82.44%
Population Hoechst High Intensity Objects (%) [3]: 0%
Population Membrane Permeable-Phenotype (%) [3]: 1.83% and 3.55%
Population Mitochondria Different-Phenotype (%) [3]: 4.27% and 7.1%
Population Mitotic Cells (%) [3]: 85% and 85.19%
Population Normal (%) [3]: 100%
Population Pyknosed Nuclei (%) [3]: 17.54% and 13.17%
Population Tubulin-Different-Phenotype (%) [3]: 12.2% and 18.34%
Total Cell Count [3]: 228 and 205
Population Fragmented Nuclei (%) [4]: 10.93% and 4.82%
Population Healthy Nuclei (%) [4]: 66.12% and 76.75%
Population Hoechst High Intensity Objects (%) [4]: 0%
Population Membrane Permeable-Phenotype (%) [4]: 5.79% and 3.43%
Population Mitochondria Different-Phenotype (%) [4]: 7.44% and 5.14%
Population Mitotic Cells (%) [4]: 95.24% and 83.33%
Population Normal (%) [4]: 100%
Population Pyknosed Nuclei (%) [4]: 22.95% and 18.42%
Population Tubulin-Different-Phenotype (%) [4]: 14.88% and 16%
Total Cell Count [4]: 183 and 228
Population Apoptotic (%) [5]: 27.27% and 44.44%
Population Fragmented Nuclei (%) [5]: 8% and 5.96%
Population Healthy Nuclei (%) [5]: 87.11% and 89.91%
Population Hoechst High Intensity Objects (%) [5]: 0%
Population Membrane Permeable-Phenotype (%) [5]: 1.02% and 3.57%
Population Mitotic Cells (%) [5]: 72.73% and 55.56%
Population Normal (%) [5]: 100%
Population Pyknosed Nuclei (%) [5]: 4.89% and 4.13%
Population Tubulin-Different-Phenotype (%) [5]: 9.18% and 15.31%
Total Cell Count [5]: 225 and 218
Population Apoptotic (%) [6]: 40% and 30%
Population Fragmented Nuclei (%) [6]: 13.54% and 4.26%
Population Healthy Nuclei (%) [6]: 78.65% and 87.23%
Population Hoechst High Intensity Objects (%) [6]: 0%
Population Membrane Permeable-Phenotype (%) [6]: 3.31% and 2.44%
Population Mitochondria Different-Phenotype (%) [6]: 6.62% and 1.95%
Population Mitotic Cells (%) [6]: 60% and 70%
Population Normal (%) [6]: 100%
Population Pyknosed Nuclei (%) [6]: 7.81% and 8.51%
Population Tubulin-Different-Phenotype (%) [6]: 10.6% and 14.63%
Total Cell Count [6]: 192 and 235

Cn1cnc(-c2cnc(O[C@H]3CCN(C(=O)Cc4ccc(OC(F)(F)F)cc4)C[C@H]3F)c(C(N)=O)c2)c1
Population Apoptotic (%) [1]: 14%
Population Healthy Nuclei (%) [1]: 57.67% and 77.82%
Population Hoechst High Intensity Objects (%) [1]: 0%
Population Mitotic Cells (%) [1]: 86% and 87.5%
Population Normal (%) [1]: 100%
Population Pyknosed Nuclei (%) [1]: 26.46% and 13.39%
Population Apoptotic (%) [2]: 14.93% and 26.53%
Population Healthy Nuclei (%) [2]: 58.85% and 71.95%
Population Hoechst High Intensity Objects (%) [2]: 0%
Population Mitotic Cells (%) [2]: 85.07% and 73.47%
Population Normal (%) [2]: 100%
Population Pyknosed Nuclei (%) [2]: 29.65% and 22.17%
Population Apoptotic (%) [3]: 8.89% and 19.35%
Population Healthy Nuclei (%) [3]: 68.08% and 79.62%
Population Hoechst High Intensity Objects (%) [3]: 0%
Population Mitotic Cells (%) [3]: 91.11% and 80.65%
Population Normal (%) [3]: 100%
Population Pyknosed Nuclei (%) [3]: 21.13% and 11.7%
Population Healthy Nuclei (%) [4]: 69.48% and 75.54%
Population Hoechst High Intensity Objects (%) [4]: 0%
Population Mitotic Cells (%) [4]: 93.62% and 75.76%
Population Normal (%) [4]: 100%
Population Pyknosed Nuclei (%) [4]: 18.88% and 11.87%
Population Apoptotic (%) [5]: 25%
Population Healthy Nuclei (%) [5]: 78.48% and 79.12%
Population Hoechst High Intensity Objects (%) [5]: 0%
Population Mitotic Cells (%) [5]: 75% and 83.33%
Population Normal (%) [5]: 100%
Population Pyknosed Nuclei (%) [5]: 8.44% and 6.59%
Population Apoptotic (%) [6]: 33.33% and 57.14%
Population Healthy Nuclei (%) [6]: 77.93% and 84.75%
Population Hoechst High Intensity Objects (%) [6]: 0%
Population Mitotic Cells (%) [6]: 66.67% and 42.86%
Population Normal (%) [6]: 100%
Population Pyknosed Nuclei (%) [6]: 3.1% and 4.96%

O=C1NCc2ccc3c(-c4cccc(Cl)c4)c[nH]c3c21
Population Apoptotic (%) [1]: 13.51% and 26.32%
Population Fragmented Nuclei (%) [1]: 16.45% and 5.58%
Population Healthy Nuclei (%) [1]: 59.21% and 76.74%
Population Hoechst High Intensity Objects (%) [1]: 0%
Population Membrane Permeable-Phenotype (%) [1]: 4.44% and 3.64%
Population Mitochondria Different-Phenotype (%) [1]: 8.89% and 8.48%
Population Mitotic Cells (%) [1]: 86.49% and 73.68%
Population Normal (%) [1]: 100%
Population Pyknosed Nuclei (%) [1]: 24.34% and 17.67%
Population Tubulin-Different-Phenotype (%) [1]: 10% and 13.33%
Total Cell Count [1]: 152 and 215
Population Apoptotic (%) [2]: 23.21% and 34.92%
Population Fragmented Nuclei (%) [2]: 9.88% and 1.93%
Population Healthy Nuclei (%) [2]: 57.56% and 67.63%
Population Hoechst High Intensity Objects (%) [2]: 0%
Population Membrane Permeable-Phenotype (%) [2]: 3.03% and 5%
Population Mitochondria Different-Phenotype (%) [2]: 15.15% and 17.86%
Population Mitotic Cells (%) [2]: 76.79% and 65.08%
Population Normal (%) [2]: 100%
Population Pyknosed Nuclei (%) [2]: 32.56% and 30.43%
Population Tubulin-Different-Phenotype (%) [2]: 8.08% and 17.14%
Total Cell Count [2]: 172 and 207
Population Apoptotic (%) [3]: 18.75% and 20.59%
Population Fragmented Nuclei (%) [3]: 13.25% and 6.58%
Population Healthy Nuclei (%) [3]: 65.56% and 79.42%
Population Hoechst High Intensity Objects (%) [3]: 0%
Population Membrane Permeable-Phenotype (%) [3]: 7.07% and 4.66%
Population Mitochondria Different-Phenotype (%) [3]: 10.1% and 5.18%
Population Mitotic Cells (%) [3]: 81.25% and 79.41%
Population Normal (%) [3]: 100%
Population Pyknosed Nuclei (%) [3]: 21.19% and 13.99%
Population Tubulin-Different-Phenotype (%) [3]: 13.13% and 9.84%
Total Cell Count [3]: 151 and 243
Population Apoptotic (%) [4]: 30.77% and 40.54%
Population Fragmented Nuclei (%) [4]: 11.59% and 4.85%
Population Healthy Nuclei (%) [4]: 64.63% and 77.18%
Population Hoechst High Intensity Objects (%) [4]: 0%
Population Membrane Permeable-Phenotype (%) [4]: 3.77%
Population Mitochondria Different-Phenotype (%) [4]: 12.26% and 8.81%
Population Mitotic Cells (%) [4]: 69.23% and 59.46%
Population Normal (%) [4]: 100%
Population Pyknosed Nuclei (%) [4]: 23.78% and 17.96%
Population Tubulin-Different-Phenotype (%) [4]: 9.43% and 8.81%
Total Cell Count [4]: 164 and 206
Population Apoptotic (%) [5]: 20.83% and 38.89%
Population Fragmented Nuclei (%) [5]: 10.71% and 5.78%
Population Healthy Nuclei (%) [5]: 75% and 86.22%
Population Hoechst High Intensity Objects (%) [5]: 0%
Population Membrane Permeable-Phenotype (%) [5]: 4.76% and 5.67%
Population Mitotic Cells (%) [5]: 79.17% and 61.11%
Population Normal (%) [5]: 100%
Population Pyknosed Nuclei (%) [5]: 14.29% and 8%
Population Tubulin-Different-Phenotype (%) [5]: 7.94% and 9.28%
Total Cell Count [5]: 168 and 225
Population Apoptotic (%) [6]: 20% and 60%
Population Fragmented Nuclei (%) [6]: 11.49% and 4.95%
Population Healthy Nuclei (%) [6]: 77.01% and 82.67%
Population Hoechst High Intensity Objects (%) [6]: 0%
Population Membrane Permeable-Phenotype (%) [6]: 2.24% and 5.99%
Population Mitochondria Different-Phenotype (%) [6]: 10.45% and 5.99%
Population Mitotic Cells (%) [6]: 80% and 40%
Population Normal (%) [6]: 100%
Population Pyknosed Nuclei (%) [6]: 11.49% and 12.38%
Population Tubulin-Different-Phenotype (%) [6]: 5.97% and 10.18%
Total Cell Count [6]: 174 and 202

Reference: ChEMBL document CHEMBL5724801, “EUbOPEN Chemogenomics Library - Multiplex” (2024)
